Measured values from different studies.
Lines come from different studies, so protocols differ.
Target: Mitogen-activated protein kinase kinase kinase kinase 3 (MAP4K3, Homo sapiens, UniProt Q8IVH8)
Residues used in one study (Q8IVH8 1-894): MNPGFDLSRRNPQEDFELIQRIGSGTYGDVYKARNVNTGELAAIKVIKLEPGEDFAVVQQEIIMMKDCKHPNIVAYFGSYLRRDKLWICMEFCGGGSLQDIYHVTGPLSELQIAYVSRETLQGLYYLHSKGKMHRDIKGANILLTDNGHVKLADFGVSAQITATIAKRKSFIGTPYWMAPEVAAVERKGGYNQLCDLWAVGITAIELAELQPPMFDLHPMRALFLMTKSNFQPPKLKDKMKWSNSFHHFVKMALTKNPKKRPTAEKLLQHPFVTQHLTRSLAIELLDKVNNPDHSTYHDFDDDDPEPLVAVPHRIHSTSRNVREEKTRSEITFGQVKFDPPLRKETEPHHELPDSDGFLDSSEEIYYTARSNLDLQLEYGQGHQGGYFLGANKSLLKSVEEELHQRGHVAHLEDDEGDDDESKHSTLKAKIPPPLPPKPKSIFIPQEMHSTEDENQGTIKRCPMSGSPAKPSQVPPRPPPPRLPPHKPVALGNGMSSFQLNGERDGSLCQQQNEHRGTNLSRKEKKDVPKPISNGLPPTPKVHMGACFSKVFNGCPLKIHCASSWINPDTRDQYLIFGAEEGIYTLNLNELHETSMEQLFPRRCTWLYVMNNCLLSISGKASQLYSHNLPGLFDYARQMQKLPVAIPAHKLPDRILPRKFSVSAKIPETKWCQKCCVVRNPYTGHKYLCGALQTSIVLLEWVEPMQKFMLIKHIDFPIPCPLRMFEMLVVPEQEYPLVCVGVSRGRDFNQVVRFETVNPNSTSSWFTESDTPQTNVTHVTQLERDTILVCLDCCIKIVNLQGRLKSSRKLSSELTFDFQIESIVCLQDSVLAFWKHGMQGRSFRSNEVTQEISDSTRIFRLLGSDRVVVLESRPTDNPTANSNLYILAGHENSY

| SMILES | observed | method | concentration | remaining binding |
| --- | --- | --- | --- | --- |
| N[C@@H]1CCN(c2nccc(-c3cnn4ncccc34)n2)C1 | binding | – | 1 µM | 76% |
| O=C(O)c1cc(-c2ccc(C3CCNCC3)cc2)c2ccc(-c3ccc(C(F)(F)F)cc3)cc2c1 | cell-free assay | competition with immobilised ligand | 1 µM | 100% |
| O=C(NCCCN1CCOCC1)c1ccc(Nc2nccc(-c3cc4ccccc4s3)n2)cc1 | binding | competition with immobilised ligand | 1 µM | 65% |
| CN(c1nccc(-c2cnn3ncccc23)n1)C1CC1 | binding | – | 1 µM | 100% |
| c1cncc(-c2cccc(Nc3nccc(NC4CCCCC4)n3)c2)c1 | binding | competition with immobilised ligand | 10 µM | 83% |
| CN(CCCC(F)(F)F)c1nccc(-c2cnn3ncccc23)n1 | binding | – | 1 µM | 100% |
| O=C(NCCCN1CCOCC1)c1ccc(Nc2ncc(Cl)c(-c3ccc(Cl)s3)n2)cc1 | binding | competition with immobilised ligand | 1 µM | 38% |
| CC1=C(C#N)[C@@H](c2ccc3[nH]nc(C)c3c2)C(C#N)=C(c2ccc(Cl)cc2)N1 | cell-free assay | competition with immobilised ligand | 1 µM | 100% |
| COc1ncc2cc3ccccc3nc2c1C#N | cell-free assay | competition with immobilised ligand | 5 µM | 100% |
| CC(C)(O)c1cncc(-c2nc3ccc(F)cc3n2C2CC2)c1 | cell-free assay | competition with immobilised ligand | 1 µM | 100% |
| O=C(c1ccc(Nc2ncc(Cl)c(-c3ccc(Cl)s3)n2)cc1)N1CCC(N2CCCC2)CC1 | binding | competition with immobilised ligand | 1 µM | 50% |
| NS(=O)(=O)c1cc(NC(=O)Cc2ccccc2)ccc1Oc1cccc(Cl)c1 | cell-free assay | competition with immobilised ligand | 1 µM | 100% |
| CN(C)c1nccc(-c2cnc3ncccn23)n1 | binding | – | 1 µM | 100% |
| CN([C@@H]1CCc2c(CC(=O)O)c3cc(S(C)(=O)=O)ccc3n2C1)S(=O)(=O)c1ccc(F)cc1 | cell-free assay | competition with immobilised ligand | 1 µM | 100% |
| CN(C)c1ncc(F)c(-c2cnn3ncccc23)n1 | binding | – | 1 µM | 100% |
| O=C(Nc1cccnn1)N1CCC(=Cc2cccc(Oc3ccc(C(F)(F)F)cn3)c2)CC1 | cell-free assay | competition with immobilised ligand | 1 µM | 100% |
| Nc1ncc2c(n1)-c1c([nH]c3ccc(C#CC4CC4)cc13)CCCC2 | binding | competition with immobilised ligand | 1 µM | 87% |
| O=C(Nc1c[nH]nc1C(=O)NC1CCNCC1)c1cc(F)cc(F)c1 | binding | competition with immobilised ligand | 1 µM | 74% |
| F[C@@H]1CCN(c2nccc(-c3cnn4ncccc34)n2)C1 | binding | – | 1 µM | 100% |
| COc1cnc(Nc2cccc(S(N)(=O)=O)c2)nc1N1CCN(c2ccccc2)C(=O)C1 | binding | competition with immobilised ligand | 1 µM | 95% |
